Experimental data published in ChEMBL document CHEMBL4308847, “Discovery, Structure-Activity Relationship, and Biological Characterization of a Novel Series of 6-((1 H-Pyrazolo[4,3- b]pyridin-3-yl)amino)-benzo[ d]isothiazole-3-carboxamides as Positive Allosteric Modulators of the Metabotropic Glutamate Receptor 4 (mGlu4)” (J Med Chem, 2018).
Activity calls are given as the source filed them. No cut-off for these calls is given here.

Experiments:
[1] = Intrinsic clearance in rat liver microsomes at 1 uM preincubated for 5 mins followed by NADPH addition measured up to 45 mins by LC-MS/MS analysis; format: ADME, Microsome; conditions: read-out: CLH
Procedure, shortened: (§1)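 Intrinsic and predicted hepatic clearance derived from liver microsome incubations.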

[2] = Brain to plasma partition coefficient, Kp of the compound in rat administered as iv cassette dose; format: ADME, organism-based; conditions: brain and plasma, read-out: Kp
Procedure, shortened: (§2)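 Cassette dosing in male Sprague-Dawley rats (~300 g, n = 1 per experiment), with carotid artery and jugular vein catheters. Animals acclimated about one week with food and water ad libitum. Plasma (ng/mL) and brain (ng/g) levels were measured and Kp calculated.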

[3] = Cmax in rat at 15 mg/kg, po qd for 4 days measured on day 1 post dose; conditions: in vivo
[4] = Unbound plasma concentration in Sprague-Dawley rat model of haloperidol-induced catalepsy at 10 mg/kg, po; format: ADME, organism-based; conditions: in vivo
Procedure, shortened: (§3)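 Male Sprague-Dawley rats given haloperidol 0.75 mg/kg i.p., then returned to cages for 60 min. Compound 10 mg/kg was dosed orally 30 min before catalepsy testing. Plasma, brain and CSF were then assayed, and free levels reported.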

[5] = Drug uptake in cerebrospinal fluid of Sprague-Dawley rat model of haloperidol-induced catalepsy at 10 mg/kg, po; format: ADME, organism-based; conditions: in vivo, read-out: Drug uptake; procedure, shortened: as §3
[6] = Plasma concentration in Sprague-Dawley rat model of haloperidol-induced catalepsy at 10 mg/kg, po; format: ADME, organism-based; conditions: in vivo; procedure, shortened: as §3
[7] = Fraction unbound in rat plasma after 4 hrs by equilibrium dialysis method; format: ADME, cell-free
[8] = Half life in rat administered as iv cassette dose; format: ADME, organism-based; conditions: in vivo
Procedure, shortened: (§4)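 IV cassette in male Sprague-Dawley rats (~300 g, n = 1 per experiment), cannulated in carotid artery and jugular vein and acclimated about one week. Plasma clearance, Vss, t1/2 and MRT were derived.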

[9] = AUC in rat at 15 mg/kg, po qd for 4 days measured on day 1 post dose; conditions: in vivo
[10] = Plasma concentration in rat administered as iv cassette dose; format: ADME, organism-based; conditions: in vivo; procedure, shortened: as §2
[11] = Clearance in rat administered as iv cassette dose; format: ADME, organism-based; conditions: in vivo; procedure, shortened: as §4
[12] = Cmax in rat at 15 mg/kg, po qd for 4 days measured on day 4 post dose; conditions: in vivo
Cytochrome P450 1A2 = target: T1, Cytochrome P450 1A2 (Homo sapiens, UniProt P05177); assay: Inhibition of CYP1A2 in human liver microsomes using phenacetin as substrate preincubated for 15 mins followed by substrate addition and measured after 8 mins by LC-MS/MS analysis; format: ADME
T1 sequence (P05177 whole entry): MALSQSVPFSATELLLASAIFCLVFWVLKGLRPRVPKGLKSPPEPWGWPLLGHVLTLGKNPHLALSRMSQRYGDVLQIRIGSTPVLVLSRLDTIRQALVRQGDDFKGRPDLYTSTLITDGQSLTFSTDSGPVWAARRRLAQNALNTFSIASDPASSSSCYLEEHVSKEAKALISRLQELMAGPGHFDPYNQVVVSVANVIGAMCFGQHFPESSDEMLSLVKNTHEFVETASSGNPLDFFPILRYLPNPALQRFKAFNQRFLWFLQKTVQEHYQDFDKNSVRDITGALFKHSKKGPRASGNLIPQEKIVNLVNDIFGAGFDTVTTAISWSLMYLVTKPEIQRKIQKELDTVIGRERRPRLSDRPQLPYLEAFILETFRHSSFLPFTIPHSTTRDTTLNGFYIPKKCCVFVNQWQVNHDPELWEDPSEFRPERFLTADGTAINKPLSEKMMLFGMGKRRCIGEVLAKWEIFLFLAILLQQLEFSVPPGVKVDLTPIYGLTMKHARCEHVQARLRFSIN
Procedure, shortened: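 IC50 for CYP1A2 inhibition determined in human liver microsomes using specific probe substrate-metabolite pairs.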

[13] = target: T2, AhR (read out as CYP1A2 induction) (Homo sapiens, UniProt P35869); assay: Activation of AhR (unknown origin) assessed as CYP1A2 induction relative to control; format: ADME; conditions: read-out: FC
T2 sequence (P35869 whole entry): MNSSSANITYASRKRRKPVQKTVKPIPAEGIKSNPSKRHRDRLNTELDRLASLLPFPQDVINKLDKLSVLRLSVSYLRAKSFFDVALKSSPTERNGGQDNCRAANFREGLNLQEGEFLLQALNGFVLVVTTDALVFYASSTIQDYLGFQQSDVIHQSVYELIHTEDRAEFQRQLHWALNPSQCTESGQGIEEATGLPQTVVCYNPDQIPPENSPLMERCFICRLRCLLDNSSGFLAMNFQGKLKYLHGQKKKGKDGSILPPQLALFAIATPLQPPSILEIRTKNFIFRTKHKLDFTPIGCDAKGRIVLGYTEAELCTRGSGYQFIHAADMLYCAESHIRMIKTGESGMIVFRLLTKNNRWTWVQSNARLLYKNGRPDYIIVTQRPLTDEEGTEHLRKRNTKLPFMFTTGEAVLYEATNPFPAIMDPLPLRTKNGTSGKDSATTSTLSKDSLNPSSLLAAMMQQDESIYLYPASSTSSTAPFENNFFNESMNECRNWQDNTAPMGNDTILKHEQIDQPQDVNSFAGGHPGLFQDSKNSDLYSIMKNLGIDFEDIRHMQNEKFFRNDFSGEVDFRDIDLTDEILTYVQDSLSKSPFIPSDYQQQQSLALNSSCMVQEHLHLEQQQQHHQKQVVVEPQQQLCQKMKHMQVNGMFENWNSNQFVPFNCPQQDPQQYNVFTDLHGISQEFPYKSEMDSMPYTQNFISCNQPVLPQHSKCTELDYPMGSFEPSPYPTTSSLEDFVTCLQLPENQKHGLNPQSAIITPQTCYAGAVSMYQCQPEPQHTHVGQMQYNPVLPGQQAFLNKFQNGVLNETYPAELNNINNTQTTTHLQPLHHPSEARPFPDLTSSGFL

[14] = Drug uptake in rat brain administered as iv cassette dose; format: ADME, organism-based; conditions: in vivo; procedure, shortened: as §2
[15] = Unbound drug level in brain of Sprague-Dawley rat model of haloperidol-induced catalepsy at 10 mg/kg, po; format: ADME, organism-based; conditions: in vivo; procedure, shortened: as §3
[16] = Intrinsic clearance in human liver microsomes at 1 uM preincubated for 5 mins followed by NADPH addition measured up to 45 mins by LC-MS/MS analysis; format: ADME, Microsome; conditions: read-out: CLH; procedure, shortened: as §1
[17] = AUC in rat at 15 mg/kg, po qd for 4 days measured on day 4 post dose; conditions: in vivo
Rattus norvegicus = assay: Reversal of haloperidol-induced catalepsy in Sprague-Dawley rat assessed as decrease in latency to remove forepaws from bar at 10 mg/kg, po administered 30 mins prior to test; format: functional, organism-based
Procedure, shortened: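 Male Sprague-Dawley rats were randomized and given haloperidol 0.75 mg/kg i.p., then 60 min in home cage. Vehicle or compound (10 mg/kg) was given orally 30 min before catalepsy testing, N = 11–12 rats/group. Data analyzed by one-way ANOVA with Dunnett's test versus vehicle + haloperidol.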

[18] = target: Metabotropic glutamate receptor 4 (Rattus norvegicus) (UniProt P31423); assay: Positive allosteric modulation of rat mGlu4 receptor expressed in HEK cells co-expressing GIRK1/2 assessed as increase in glutamate-induced thallium flux preincubated for 140 secs followed by glutamate addition and measured after 2.5 mins by FluoZin-2-AM dye based fluorescence assay relative to control; format: cell-based
Metabotropic glutamate receptor 4 (Rattus norvegicus), sequence (P31423 whole entry): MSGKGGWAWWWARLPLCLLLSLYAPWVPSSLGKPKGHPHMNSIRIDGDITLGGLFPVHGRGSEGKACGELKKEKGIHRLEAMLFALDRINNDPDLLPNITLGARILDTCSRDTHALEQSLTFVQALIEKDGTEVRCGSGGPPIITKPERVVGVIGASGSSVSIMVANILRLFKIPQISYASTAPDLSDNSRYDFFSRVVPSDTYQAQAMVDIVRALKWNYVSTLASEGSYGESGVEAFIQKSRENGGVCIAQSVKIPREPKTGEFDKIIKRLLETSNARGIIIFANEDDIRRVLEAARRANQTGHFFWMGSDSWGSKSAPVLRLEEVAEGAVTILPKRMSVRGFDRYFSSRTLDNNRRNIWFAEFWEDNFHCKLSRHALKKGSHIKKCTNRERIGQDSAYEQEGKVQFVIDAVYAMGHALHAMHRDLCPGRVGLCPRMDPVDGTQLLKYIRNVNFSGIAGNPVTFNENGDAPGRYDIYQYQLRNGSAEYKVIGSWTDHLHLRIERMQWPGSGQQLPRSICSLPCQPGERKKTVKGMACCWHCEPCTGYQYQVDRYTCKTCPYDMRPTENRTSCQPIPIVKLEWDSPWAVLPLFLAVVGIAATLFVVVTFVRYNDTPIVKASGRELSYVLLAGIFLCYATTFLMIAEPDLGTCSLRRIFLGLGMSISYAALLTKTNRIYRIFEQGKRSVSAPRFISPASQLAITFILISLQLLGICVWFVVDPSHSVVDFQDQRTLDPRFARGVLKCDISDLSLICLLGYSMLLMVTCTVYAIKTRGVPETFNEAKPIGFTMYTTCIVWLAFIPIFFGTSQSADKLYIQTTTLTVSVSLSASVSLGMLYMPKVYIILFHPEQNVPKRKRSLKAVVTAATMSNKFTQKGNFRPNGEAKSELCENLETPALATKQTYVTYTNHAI
Procedure, shortened: (§5)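 HEK cells co-expressing rat mGlu4 and GIRK1/2 were loaded for 1 h at room temperature with FluoZin-2 AM (330 nM final) in HBSS/20 mM HEPES pH 7.4. Compound was incubated 140 s, then thallium buffer with or without agonist was added. Reading continued for 2.5 min at room temperature. Potency was fitted by four-parameter logistic.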

[19] = Drug uptake in brain of Sprague-Dawley rat model of haloperidol-induced catalepsy at 10 mg/kg, po; format: ADME, organism-based; conditions: in vivo, read-out: Drug uptake; procedure, shortened: as §3
[20] = target: T3, Metabotropic glutamate receptor 4 (Homo sapiens, UniProt Q14833); assay: (§6) Positive allosteric modulation of human mGlu4 receptor expressed in CHO cells co-expressing Gqi5 assessed as increase in glutamate-induced calcium mobilization preincubated for 142 secs followed by EC20 glutamate addition and subsequent EC80 glutamate addition after 147 secs by Fluo-4-AM dye based fluorescence assay; format: functional, cell-based
T3 sequence (Q14833 whole entry): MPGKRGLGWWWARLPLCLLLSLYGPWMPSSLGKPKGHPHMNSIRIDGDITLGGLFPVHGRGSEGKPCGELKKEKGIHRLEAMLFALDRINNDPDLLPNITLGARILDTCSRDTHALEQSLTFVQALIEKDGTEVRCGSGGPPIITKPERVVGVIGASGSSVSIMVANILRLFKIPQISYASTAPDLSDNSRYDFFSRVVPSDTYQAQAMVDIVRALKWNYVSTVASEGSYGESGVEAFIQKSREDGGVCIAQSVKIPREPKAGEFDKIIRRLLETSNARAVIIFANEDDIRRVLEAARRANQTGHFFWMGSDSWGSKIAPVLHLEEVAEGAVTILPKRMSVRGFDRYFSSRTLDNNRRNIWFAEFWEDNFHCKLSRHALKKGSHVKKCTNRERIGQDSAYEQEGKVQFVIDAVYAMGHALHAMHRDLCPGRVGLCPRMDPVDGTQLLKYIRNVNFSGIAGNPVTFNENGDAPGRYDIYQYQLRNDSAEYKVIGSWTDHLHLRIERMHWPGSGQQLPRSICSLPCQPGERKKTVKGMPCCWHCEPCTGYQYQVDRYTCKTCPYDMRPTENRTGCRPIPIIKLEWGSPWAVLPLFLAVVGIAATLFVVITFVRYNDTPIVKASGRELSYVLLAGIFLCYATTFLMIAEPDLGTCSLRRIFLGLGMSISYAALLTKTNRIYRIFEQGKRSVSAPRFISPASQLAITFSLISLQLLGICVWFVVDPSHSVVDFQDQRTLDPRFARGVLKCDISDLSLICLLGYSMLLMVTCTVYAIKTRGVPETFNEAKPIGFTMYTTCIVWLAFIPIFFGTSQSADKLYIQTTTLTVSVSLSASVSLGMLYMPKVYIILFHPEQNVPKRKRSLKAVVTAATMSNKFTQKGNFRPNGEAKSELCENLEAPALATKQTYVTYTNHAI
Procedure, shortened: (§7)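 CHO cells expressing human mGlu4 and Gqi5, plated at 30,000 cells/well and grown overnight at 37 °C, 5% CO2. Cells were loaded with 1 μM Fluo-4 AM for 45 min at 37 °C in HBSS/20 mM HEPES/2.5 mM probenecid. Compounds were run as 10-point, 1:3 dilution series. After 142 s, EC20 glutamate was added; 147 s later, EC80 glutamate. Fluorescence was normalized to the maximal glutamate response. EC50 and %Glu Max were fitted by four-parameter logistic, with maximum normalized to PHCCC.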

[21] = target: Metabotropic glutamate receptor 4 (Rattus norvegicus, UniProt P31423); assay: Positive allosteric modulation of rat mGlu4 receptor expressed in HEK cells co-expressing GIRK1/2 assessed as increase in glutamate-induced thallium flux preincubated for 140 secs followed by glutamate addition and measured after 2.5 mins by FluoZin-2-AM dye based fluorescence assay; format: cell-based; procedure, shortened: as §5
Metabotropic glutamate receptor 4 (Rattus norvegicus, UniProt P31423), sequence (P31423 whole entry): as the sequence (P31423 whole entry) above

[22] = Fraction unbound in human plasma after 4 hrs by equilibrium dialysis method; format: ADME, cell-free
[23] = target: T3, Metabotropic glutamate receptor 4; assay: as §6, with “measured” for “subsequent EC80 glutamate addition”, “assay relative to control” for “assay”; format: functional, cell-based; procedure, shortened: as §7

CLint scaled at 1 µM [1]: 62.5 mL/min/kg
Kp [2]: 4.7
Cmax [3]: 86.3 ng/mL
fraction unbound at 4 h [7]: 0.023
half-life [8]: 1.46 h
AUC at 96 h [9]: 624 ng·h/mL
Cp [10]: 60.5 ng/mL
clearance [11]: 37.8 mL/min/kg
Cmax [12]: 62.8 ng/mL
IC50 (Cytochrome P450 1A2): 3.2 µM
fold induction [13]: 6.4
Drug uptake [14]: 285 ng/g
CLint scaled at 1 µM [16]: 7.2 mL/min/kg
AUC at 96 h [17]: 690 ng·h/mL
%max [18]: 98.7%
EC50 [20]: 0.86 µM
EC50 [21]: 0.501 µM
fraction unbound at 4 h [22]: 0.023
%max [23]: 83.5%
Compound: CC(C)(C)Cc1noc2cc(Nc3n[nH]c4nccnc34)ccc12
Cp(f) [4]: 11.2 nM
concentration [5]: 627 nM
concentration [6]: 450 nM
Drug uptake(free) [15]: 5.8 nM
Activity (Rattus norvegicus): Active
concentration [19]: 958 nM
